# Laboratory results reported in article PMC3515069 (Toxicology, 2012).
# Entries after “also recorded” stand apart in the source; their conditions may differ. Where two headings read alike, the source gives them in different places.
# Assays:
# AhR [1] = target: T1, AhR (Homo sapiens, UniProt P35869); experiment: CYP1A1 mRNA induction by qRT-PCR, human MCF-7 cells; conditions: for concentration inducing ~20% of the maximal response of 10 nM TCDD: concentrations up to 100 μM
# T1 sequence (P35869 11-848): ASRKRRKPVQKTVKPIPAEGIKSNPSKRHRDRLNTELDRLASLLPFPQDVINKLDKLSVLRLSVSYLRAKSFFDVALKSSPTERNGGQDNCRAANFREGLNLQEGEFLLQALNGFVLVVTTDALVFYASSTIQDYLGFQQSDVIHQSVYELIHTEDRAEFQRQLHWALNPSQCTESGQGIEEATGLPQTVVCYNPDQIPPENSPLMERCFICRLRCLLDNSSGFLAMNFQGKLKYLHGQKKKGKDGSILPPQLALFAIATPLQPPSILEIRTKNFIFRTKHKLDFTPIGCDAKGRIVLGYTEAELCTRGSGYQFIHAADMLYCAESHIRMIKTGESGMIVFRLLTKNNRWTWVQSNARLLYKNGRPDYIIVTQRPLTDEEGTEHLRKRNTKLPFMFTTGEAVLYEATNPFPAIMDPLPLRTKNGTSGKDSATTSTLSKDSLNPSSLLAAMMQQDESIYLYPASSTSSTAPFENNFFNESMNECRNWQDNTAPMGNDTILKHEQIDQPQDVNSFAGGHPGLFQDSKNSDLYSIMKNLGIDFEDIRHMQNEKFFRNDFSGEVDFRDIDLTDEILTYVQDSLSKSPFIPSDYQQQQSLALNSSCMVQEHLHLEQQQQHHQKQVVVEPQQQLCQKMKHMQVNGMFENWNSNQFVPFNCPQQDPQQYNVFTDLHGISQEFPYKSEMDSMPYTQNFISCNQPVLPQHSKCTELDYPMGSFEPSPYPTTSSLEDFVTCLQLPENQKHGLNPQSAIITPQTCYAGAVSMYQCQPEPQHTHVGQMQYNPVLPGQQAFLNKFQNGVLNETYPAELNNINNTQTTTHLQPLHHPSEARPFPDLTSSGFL
# AhR [2] = target: T1, AhR; format: cell-based; conditions: human MCF-7 cells; for antagonistic effect (in words): 100 μM Chr-13 or 10 μM Chr-19 with TCDD
# AhR [3] = target: T2, AhR (Rattus norvegicus, UniProt P41738); format: cell-based; conditions: rat H4IIE cells; for antagonistic effect (in words): 10 μM Chr-13 or 1 μM Chr-19 with TCDD, qRT-PCR
# T2 sequence (P41738 10-853): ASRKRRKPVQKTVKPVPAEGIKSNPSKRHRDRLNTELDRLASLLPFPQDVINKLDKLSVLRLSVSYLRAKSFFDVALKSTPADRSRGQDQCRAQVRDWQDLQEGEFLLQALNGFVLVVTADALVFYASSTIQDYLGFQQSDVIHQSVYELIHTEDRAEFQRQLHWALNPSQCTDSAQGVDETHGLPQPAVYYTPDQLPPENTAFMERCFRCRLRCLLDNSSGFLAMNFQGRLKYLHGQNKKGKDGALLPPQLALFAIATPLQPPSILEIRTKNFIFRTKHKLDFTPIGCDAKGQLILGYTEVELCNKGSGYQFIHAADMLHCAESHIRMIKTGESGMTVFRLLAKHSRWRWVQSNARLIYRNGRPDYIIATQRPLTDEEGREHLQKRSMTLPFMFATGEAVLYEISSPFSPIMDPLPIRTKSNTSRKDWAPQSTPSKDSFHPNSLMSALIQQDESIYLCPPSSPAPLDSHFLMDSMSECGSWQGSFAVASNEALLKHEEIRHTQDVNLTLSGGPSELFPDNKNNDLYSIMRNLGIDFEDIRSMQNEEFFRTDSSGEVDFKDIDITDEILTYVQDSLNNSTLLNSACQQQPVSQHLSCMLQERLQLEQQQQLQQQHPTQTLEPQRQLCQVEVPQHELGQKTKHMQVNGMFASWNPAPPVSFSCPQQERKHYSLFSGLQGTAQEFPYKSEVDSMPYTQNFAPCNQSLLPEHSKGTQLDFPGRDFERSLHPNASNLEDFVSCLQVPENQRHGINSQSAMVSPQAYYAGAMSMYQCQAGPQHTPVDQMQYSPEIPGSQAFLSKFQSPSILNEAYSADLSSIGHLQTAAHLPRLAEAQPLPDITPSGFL
# AhR [4] = target: T1, AhR
# AhR [5] = target: T1, AhR; experiment: AhR agonist luciferase induction, human HG2L6.1c3 cells; format: cell-based; conditions: 10 μM
# Procedure, shortened: (§1)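 Mouse H1L6.1c2 (from Hepa1c1c7) and human HG2L6.1c3 (from HepG2) hepatoma lines stably carry firefly luciferase under four DREs upstream of the MMTV promoter. Cells were exposed for 24 h at 37°C to test compound (10 mM DMSO stock) in 0.1% DMSO, TCDD (mouse 1 nM, human 10 nM) or vehicle. Cells were PBS-washed and lysed, and luminescence was read. DMSO background was subtracted and values normalised to TCDD = 100%. S.D., n = 3.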
# AhR [6] = target: T1, AhR; experiment: AhR antagonist luciferase assay; format: cell-based; conditions: human HG2L6.1c3 cells, 10 μM with 10 nM TCDD
# AhR [7] = target: T2, AhR; experiment: CYP1A1 mRNA induction by qRT-PCR, rat H4IIE cells; conditions: for concentration inducing ~20% of the maximal response of 10 nM TCDD: rat H4IIE cells, CYP1A1 mRNA
# AhR [8] = target: T2, AhR
# AhR [9] = target: AhR (Mus musculus, UniProt P30561); experiment: AhR agonist luciferase induction, mouse H1L6.1c2 cells; format: cell-based; conditions: 10 μM; for AhR agonist activity (in words): luciferase; for AhR-dependent luciferase induction, normalised to maximal TCDD response: 24 hours, 1 nM TCDD = 100%
# Procedure, shortened: as §1
# AhR [10] = target: T1, AhR; conditions: MCF-7 cells, EROD analysis; ref Ciolino et al. (1999); cited from earlier work
# AhR [11] = conditions: ref Ciolino and Yeh, 1999; cited from earlier work
# AhR [12] = conditions: ref Medjakovic and Jungbauer, 2008; cited from earlier work
# AhR [13] = target: T1, AhR; conditions: human cells; ref Van der Heiden et al., 2007; cited from earlier work
# AhR [14] = target: T2, AhR; conditions: rat H4IIE cells; ref Van der Heiden et al., 2007; cited from earlier work
# Chain of AhR (Mus musculus, UniProt P30561) (P30561 10-805 limits assumed): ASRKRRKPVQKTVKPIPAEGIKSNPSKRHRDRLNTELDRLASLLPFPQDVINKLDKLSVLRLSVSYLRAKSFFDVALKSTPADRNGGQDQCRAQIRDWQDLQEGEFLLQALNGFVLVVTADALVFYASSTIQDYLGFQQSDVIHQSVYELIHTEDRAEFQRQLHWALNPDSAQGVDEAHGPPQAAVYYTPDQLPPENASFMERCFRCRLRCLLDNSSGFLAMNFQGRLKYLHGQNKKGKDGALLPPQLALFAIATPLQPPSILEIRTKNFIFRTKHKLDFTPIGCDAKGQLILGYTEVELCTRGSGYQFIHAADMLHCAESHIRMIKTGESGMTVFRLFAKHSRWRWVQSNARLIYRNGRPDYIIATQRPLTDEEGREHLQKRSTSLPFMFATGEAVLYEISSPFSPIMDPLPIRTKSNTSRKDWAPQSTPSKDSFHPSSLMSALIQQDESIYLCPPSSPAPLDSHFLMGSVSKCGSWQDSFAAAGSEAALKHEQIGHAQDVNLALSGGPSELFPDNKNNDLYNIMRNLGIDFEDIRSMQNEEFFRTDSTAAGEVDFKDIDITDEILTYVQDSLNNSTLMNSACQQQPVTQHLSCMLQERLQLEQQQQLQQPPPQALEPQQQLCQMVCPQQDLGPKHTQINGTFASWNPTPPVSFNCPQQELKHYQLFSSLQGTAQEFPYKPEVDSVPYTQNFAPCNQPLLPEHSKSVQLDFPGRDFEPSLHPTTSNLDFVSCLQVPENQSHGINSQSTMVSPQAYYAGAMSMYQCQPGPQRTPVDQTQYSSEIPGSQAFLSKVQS
# Chain of AhR (Mus musculus, UniProt P30561) (P11499 whole entry partner): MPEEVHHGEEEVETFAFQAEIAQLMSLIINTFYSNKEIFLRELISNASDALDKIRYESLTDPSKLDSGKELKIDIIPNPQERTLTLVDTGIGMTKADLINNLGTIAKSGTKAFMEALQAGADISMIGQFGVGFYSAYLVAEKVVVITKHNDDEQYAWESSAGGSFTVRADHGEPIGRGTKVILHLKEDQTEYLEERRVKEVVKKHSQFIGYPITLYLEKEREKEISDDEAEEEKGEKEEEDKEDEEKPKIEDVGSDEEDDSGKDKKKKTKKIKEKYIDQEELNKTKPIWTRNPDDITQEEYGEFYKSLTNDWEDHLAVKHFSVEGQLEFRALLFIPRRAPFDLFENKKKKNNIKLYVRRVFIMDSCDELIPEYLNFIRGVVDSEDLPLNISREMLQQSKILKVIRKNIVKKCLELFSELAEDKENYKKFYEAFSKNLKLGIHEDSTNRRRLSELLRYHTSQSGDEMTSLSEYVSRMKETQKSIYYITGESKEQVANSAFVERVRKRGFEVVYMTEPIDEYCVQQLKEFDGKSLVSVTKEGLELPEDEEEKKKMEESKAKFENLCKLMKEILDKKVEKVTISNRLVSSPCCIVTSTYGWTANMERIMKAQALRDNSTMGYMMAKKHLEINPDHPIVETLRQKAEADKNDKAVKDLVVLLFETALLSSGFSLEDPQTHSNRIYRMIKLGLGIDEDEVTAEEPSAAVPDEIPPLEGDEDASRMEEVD
# Chain of AhR (Mus musculus, UniProt P30561) (O08915 whole entry partner): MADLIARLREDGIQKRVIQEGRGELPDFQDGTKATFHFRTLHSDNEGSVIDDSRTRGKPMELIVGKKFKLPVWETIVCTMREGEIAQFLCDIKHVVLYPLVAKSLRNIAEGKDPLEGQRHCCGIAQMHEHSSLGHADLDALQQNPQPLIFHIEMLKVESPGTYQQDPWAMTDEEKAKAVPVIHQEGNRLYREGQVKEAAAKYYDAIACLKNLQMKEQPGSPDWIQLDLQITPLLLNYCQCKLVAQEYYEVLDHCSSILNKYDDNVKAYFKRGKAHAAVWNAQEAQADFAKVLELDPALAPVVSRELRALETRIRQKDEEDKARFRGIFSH
smiles,measurement,setting,value
"COc1ccc(-c2cc3cc(Cl)ccc3oc2=O)cc1 [Chr-19, 6-Chloro-3-(4′-methoxy)phenylcoumarin]",concentration inducing ~20% of the maximal response of 10 nM TCDD,"AhR [1]; human MCF-7 cells, CYP1A1 mRNA",10 µM
same,reduction of the potency of TCDD,AhR [2]; 10 μM Chr-19,3 fold
same,antagonistic effect (in words),AhR [2]; qRT-PCR,weak antagonist
same,reduction of the response to 10 nM TCDD,"AhR [2]; qRT-PCR, 10 μM",10%
same,antagonistic effect (in words),AhR [3],no shift of the TCDD curve to the right
same,EC50,AhR [4],140 µM
same,AhR agonist activity (in words),AhR [5],induced significant levels; also recorded: weak agonist
same,AhR antagonist activity (in words),AhR [6],antagonised; also recorded: antagonist
same,concentration inducing ~20% of the maximal response of 10 nM TCDD,AhR [7],1 µM
same,EC50,AhR [8],7.7 µM
same,more potent in rat H4IIE than in human MCF-7 cells,AhR [8],approximately 20 fold
same,AhR agonist activity (in words),AhR [9],weak agonist
Nc1oc2ccccc2c(=O)c1-c1ccc(Cl)cc1 [Chr-4],AhR antagonist activity (in words),AhR [6],antagonised
O=c1c(O)c(-c2ccc(O)cc2)oc2cc(O)cc(O)c12 [kaempferol],AhR activity (in words),AhR [10],antagonist
"COc1ccc2c(=O)c(-c3ccc(Cl)cc3)c(N)oc2c1 [Chr-13, 2-amino-3-(4′-chlorophenyl)-7-methoxychromen-4-one]",EC50 (95% Confidence interval),"AhR [1]; human MCF-7 cells, CYP1A1 mRNA, 4 hours, assuming maximal response is reached",could not be obtained; also recorded: No agonistic effect
same,concentration inducing ~20% of the maximal response of 10 nM TCDD,"AhR [1]; human MCF-7 cells, CYP1A1 mRNA",no response was detected
same,reduction of the potency of TCDD,AhR [2]; 100 μM Chr-13,5 fold
same,antagonistic effect (in words),AhR [2]; qRT-PCR,weak antagonist
same,"background induction, % of the maximal induction",AhR [3]; 10 μM Chr-13 added to TCDD C/R curve,~ 25%
same,antagonistic effect (in words),AhR [3],no antagonistic effects
same,AhR antagonist activity (in words),AhR [6],antagonised; also recorded: strong antagonist
same,EC50,AhR [7],41.5 µM
same,concentration inducing ~20% of the maximal response of 10 nM TCDD,AhR [7],10 µM
same,"AhR-dependent luciferase induction, normalised to maximal TCDD response",AhR [9],50%
same,"AhR-dependent luciferase induction, normalised to maximal TCDD response",AhR [9]; listed as Chr 13,greater than 30%
same,AhR agonist activity (in words),AhR [9],strong agonist
"Clc1cc2c(cc1Cl)Oc1cc(Cl)c(Cl)cc1O2 [TCDD, 2,3,7,8-tetrachlorodibenzo-p-dioxin, reference compound]",EC50,AhR [1],0.000661 µM
same,potency lower in human MCF-7 than in rat H4IIE cells,"AhR [1]; ratio of CYP1A1 mRNA EC50s, p<0.0001",6 fold
same,EC50,AhR [7],0.000113 µM
O=c1c(O)c(-c2ccccc2)oc2cc(O)cc(O)c12 [galangin],AhR activity (in words),AhR [11],AhR antagonist
COc1ccc(-c2coc3cc(O)cc(O)c3c2=O)cc1 [Biochanin A],less potent than TCDD,AhR [12],100 fold
"O=c1c(O)c(-c2ccc(O)c(O)c2)oc2cc(O)cc(O)c12 [quercetin, Quercetin]",AhR activity (in words),AhR [10],AhR agonist
O=c1cc(-c2ccccc2)oc2cc(O)cc(O)c12 [chrysin],AhR activity (in words),AhR [13],partial agonist
same,AhR antagonistic effect (in words),AhR [14],no antagonistic effects
